The text below walks through data of the EternaBench riboswitch data.

The subject of the series is MS2 coat protein. The series can be described thus: apparent Kd, MS2 coat protein; higher = weaker binding; RNA-MaP array; FMN 200 µM where present. An outline of the steps:
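Stalled E. coli RNA polymerase transcribed each design on Illumina sequencing-chip clusters. The clusters were titrated with SNAP-549-labelled MS2 coat protein, starting at 0.7 or 1.5 nM and doubling up to 3 µM, first without ligand and then with constant ligand, in 100 mM Tris-HCl pH 7.5, 80 mM KCl, 4 mM MgCl2, BSA, DTT, yeast tRNA and Tween-20. Green signal was normalised to red-channel RNA signal and to the control-cluster median Fmax. The apparent Kd is the median of filtered binding-curve fits made for each cluster.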

[1] abbreviates: designed as: OFF switch for flavin mononucleotide, no ligand.
[2] abbreviates: ligand present: flavin mononucleotide, designed as: OFF switch for flavin mononucleotide.
The mark [3] stands for this setting: designed as: ON switch for flavin mononucleotide, no ligand.
Where [4] appears, read: ligand present: flavin mononucleotide, designed as: ON switch for flavin mononucleotide.

For the sequence “GUGAGGUAAGGAUAUAGGAGAAAAGAUAAGGUAUGAGAGUUCUAGAAGGUACAUGAGGAUCACCCAUGUUAGGG”, the “apparent Kd” value was 224 nM under setting [1] and 193 nM under setting [2].
Consider “GAGAGACAUGAGGAUCACCCAUGUAGAAUAGAACAAGGAUAUGUGGAAGGCGGAGGAGAGACAGAAGGUGUAGGAG”, for which the “apparent Kd” value was 108 nM under setting [3] and 52.9 nM under setting [4].
In the case of “GUCCUCAGCGAGGAUAUCGGGCGGGUUUUUGUUUGAGAAGGCGUGACAUGAGGAUCACCCAUGUGGCGCGUGGG”, the “apparent Kd” value stood at 51.2 nM under setting [1] and 82.3 nM under setting [2].
On to “GUUUACCGAGGAUAUACAUGAGGAUCACCCAUGUUCCUAACAAACGUCGGUUCAGCGUGUAGAAGGCGGACCUA”, for which the “apparent Kd” value runs as follows: under setting [1], 17.9 nM; under setting [2], 28.4 nM.
In the same order, the values of “UAAAGUUAAGGAGGAUAUUACAUGAGGAUCACCCAUGUAAUGGGCUCGGUGUAAGAAGGCCUUGAGUCGAAGUUUCGGAUAAGG” are 9.05 nM and 18.6 nM.
As to “AGGAGGAAUGUAGGAUAUAUAUAUAUAUAUAGGCAAAGCGUAUAUAUAUAUAUAGAAGGACAUGAGGAUCACCCAUGUUUCCCU”, the “apparent Kd” value reads like this: under setting [1], 9.27 nM; under setting [2], 8.99 nM.
In the same order, the values of “UGGUGAAGUGUAGGAUAUGGAGGUGGGUUUUGGCCAGAAGGACAUGAGGAUCACCCAUGUGGUAGAGGGUUGGCGGUGGCCCGU” are 16 nM and 13.7 nM.
“GUCAGCUCGUGAGGAUAUACAUGUGCUGGAUACAGCACUAAAGAUUUCACAUGAGGAUCACCCAUGUAGAAGGCACGAGCUGAU”: the “apparent Kd” value is 16.9 nM under setting [1] and 38 nM under setting [2].
Turning to “UAGUUAUUCACAGGAUAUCGCCUCUUAUUACAUGAGGAUCACCCAUGUUUAUUUUGUUACAUGUUCGAGAAGGGUGUAGCCGUU”, the “apparent Kd” value reads like this: under setting [1], 345 nM; under setting [2], 375 nM.
On to “AAUGAUUGAUUCCACUUAUACAUGAGGAUCACCCAUGUUAUCGAGGAUAUGCAUUAGAGUGUUUAGCAGAAGGCGAUGUAAUUG”, for which the “apparent Kd” value is 7.82 nM under setting [1] and 25 nM under setting [2].
On to “AGAUAGUGCAGAGGAUAUCUUAAUAGAAAGAAUAGAGAAGGCUGACAUGAGGAUCACCCAUGUGAUGUCUUGAGACUACAUGGU”, for which the “apparent Kd” value was 48.4 nM under setting [1] and 336 nM under setting [2].
In the same order, the values of “AGAAACUACGAGAAGGACAUGUGGUCCAAAACAAACAUGAGGAUCACCCAUGUAGGAUAUCGUAGUUUCAGGAUCGUGAGAUCA” are 284 nM and 61.8 nM.
Consider “ACGAAGACACAAAUGUUCCACGGUGCAGAAGGGUCCCUCACAUGAGGAUCACCCAUGUAACUCGGACAGGAUAUGCUCUUGGGA”, for which the “apparent Kd” value was found to be 47.4 nM under setting [3] and 5.86 nM under setting [4].
As to “GGGUAAUAUCGAGGAUAUGUCUAGACACAUGAGGAUCACCCAUGUAUGUGUAUAGAAGGCGAUAUUAACAGCAUGUUACAUGGG”, the “apparent Kd” value was determined as 291 nM under setting [3] and 60.5 nM under setting [4].
Turning to “GCAGGGUAUGAGAAGGCAUAAUUUAUCUUACCACAUGUUUACAUGAGGAUCACCCAUGUUUCCAAUGAGGAUAUCAUACCGUGC”, the “apparent Kd” value is, setting by setting: under setting [1], 10.9 nM; under setting [2], 9.89 nM.
“GGAUAGGACAGAGGAUAUACGUGCUAGAGAUACUUGCAAAAUUUCCUCACAUGAGGAUCACCCAUGUAGAAGGCUGUCCUAUCG”: the “apparent Kd” value reads like this: under setting [1], 56 nM; under setting [2], 489 nM.
In the same order, the values of “GUCAGCUCGUGAGGAUAUACAUGAUAGAUCGAUUAAUUAAUUAAUUUAACAUGAGGAUCACCCAUGUAGAAGGCACGAGCUGAC” are 51.7 nM and 46.7 nM.
Consider “UAUAUAUAGUAAGGAUAUGUAAUUAUUUUAUUAACAGAAGGUACUGACAUGAGGAUCACCCAUGUUUUAGUGUGGGCAUGUAGA”, for which the “apparent Kd” value is, setting by setting: under setting [1], 83.5 nM; under setting [2], 184 nM.
For the sequence “CGGUUGUCAGGAUAUACGAACAUGUCGCCAGAUGUCAUGGUACAUGAGGAUCACCCAUGUAGAAGGGAGGAGGU”, the “apparent Kd” value reads like this: under setting [1], 135 nM; under setting [2], 80 nM.
Turning to “UUUUCCAGGCAGAAGGGUCCUCACAUGAGGAUCACCCAUGUAAACGUGGAUAGGAUAUGCCACUGGGCUCGAUAAGAGUGGUUC”, the “apparent Kd” value stood at 640 nM under setting [3] and 128 nM under setting [4].
Regarding “CUUCGGGCAGGAUAUGCUGUUUGUGACAUGAGGAUCACCCAUGUGAUGCAGUUUGGGUGUGCAGAAGGGCCUGAGU”, the “apparent Kd” value is 54.6 nM under setting [1] and 67.2 nM under setting [2].
Turning to “AUUAUACAUGAGGAUCACCCAUGUAAUUAAUUAAUUAAGAUCUAGGAUAUCAGCUCGAAUAGAGCUGAGAAGGAGAUCACAUGU”, the “apparent Kd” value was 31.7 nM under setting [3] and 18 nM under setting [4].
As to “CUUUUGUGAGGAUAUCAGUAGUAUAAAAUAAAAUAUACUACUGAGAAGGCACAUGAGGAUCACCCAUGUUCCUC”, the “apparent Kd” value by setting is: under setting [1], 38.3 nM; under setting [2], 263 nM.
In the case of “AGACGGAUCCGCGGUCGAUGCUAACUAGAAGGGCAGGUCACAUGAGGAUCACCCAUGUAGUAUAUGUAGGAUAUAGGAAGCGUU”, the “apparent Kd” value reads like this: under setting [3], 75 nM; under setting [4], 15.8 nM.
